Source: paper PMC9067284 (RSC Advances, 2019)
Blank lines part the entries; values can stand above or below the compound they belong to.

How the values were obtained:
PDK3 [1] = biological target: T1, PDK3 (Homo sapiens, UniProt Q15120); assay: Fluorescence quenching binding study with purified PDK3
In short: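 Intrinsic tryptophan fluorescence quenching of refolded His-tagged human PDK3 (4 μM) at 25 ± 0.1 °C in 50 mM Tris pH 8.0. Test compounds come from 10–30 mM DMSO stocks and are titrated at 0.1–4.0 μM or 2–12 μM. Excitation 280 nm, emission 300–400 nm, blank subtracted, triplicates averaged. Ka and number of sites come from a modified Stern–Volmer plot.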

A549 cells = assay: Cell proliferation MTT assay, A549; format: cell-based; settings: Homo sapiens, A549, 48 h, read-out: IC50, cell growth inhibition
In short: (§1)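 Cells at 37 °C, 5% CO2: A549 in F12K medium; HepG2 and HEK293 in DMEM with 10% heat-inactivated FBS and 1% penicillin-streptomycin; kept under 30 passages. Test compound at 0–250 μM for 48 h in 200 μl, then MTT with absorbance at 570 nm. Viability is given as % of untreated control and plotted against concentration. Doxorubicin is the positive control.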

PDK3 [2] = biological target: T1, PDK3; assay: Enzyme inhibition assay; format: biochemical
In short: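 Recombinant full-length human PDK3, His-tagged, expressed in E. coli BL21 Gold, purified from inclusion bodies by Ni-NTA and refolded by dialysis. Enzyme 5 μM with 200 μM ATP and test compound 0–30 μM, 15–20 min at 25 °C in 50 mM Tris, 100 mM NaCl, pH 8.0. Released phosphate read by malachite green at 620 nm against a 0.0–8 nmol phosphate standard curve. Triplicates, at least three independent experiments.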

HepG2 cells = assay: Cell proliferation MTT assay, HepG2; format: cell-based; settings: Homo sapiens, HepG2, 48 h, read-out: IC50, cell growth inhibition
In short: as §1

PDK3 [3] = biological target: T1, PDK3; assay: Isothermal titration calorimetry of PDK3 with EA; format: binding; settings: ITC, 25 °C, four-site model
In short: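 VP-ITC at 25 °C with PDK3 (30 μM) in the cell and 1% v/v DMSO added to the protein. Test compound is injected from the syringe: a 2 μl first injection, then 10 μl injections at 300 s intervals, stirring at 320 rpm. Heat of dilution is subtracted. The isotherm is fitted to a four-set-of-sites model for Ka, n, ΔH and ΔS.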

T1 sequence (Q15120 whole entry): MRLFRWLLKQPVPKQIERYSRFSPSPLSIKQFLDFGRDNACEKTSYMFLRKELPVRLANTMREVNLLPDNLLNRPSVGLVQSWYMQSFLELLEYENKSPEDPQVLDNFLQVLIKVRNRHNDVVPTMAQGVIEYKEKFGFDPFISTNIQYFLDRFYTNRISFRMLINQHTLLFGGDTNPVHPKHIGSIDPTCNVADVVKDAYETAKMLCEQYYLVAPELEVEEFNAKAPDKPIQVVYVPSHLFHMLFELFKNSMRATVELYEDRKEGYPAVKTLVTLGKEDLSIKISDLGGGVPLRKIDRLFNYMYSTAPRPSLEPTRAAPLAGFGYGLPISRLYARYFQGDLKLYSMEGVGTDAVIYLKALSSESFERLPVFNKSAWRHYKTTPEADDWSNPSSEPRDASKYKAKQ

Structure (SMILES): O=c1oc2c(O)c(O)cc3c(=O)oc4c(O)c(O)cc1c4c23 [Ellagic acid]
Kd (PDK3 [1]): 0.00373 µM
IC50 (A549 cells): 23.4 ± 1.33 µM
IC50 (PDK3 [2]): ~5 µM
IC50 (HepG2 cells): 36.7 ± 3.22 µM
ΔS1 (entropy change) (PDK3 [3]; site 1): ΔS1 = 9.13 cal mol^−1 deg^−1
ΔS2 (entropy change) (PDK3 [3]; site 2): ΔS2 = −927 cal mol^−1 deg^−1
ΔS3 (entropy change) (PDK3 [3]; site 3): ΔS3 = −1950 cal mol^−1 deg^−1
ΔS4 (entropy change) (PDK3 [3]; site 4): ΔS4 = −2090 cal mol^−1 deg^−1
Kd (PDK3 [3]; Ka1 (association constant), site 1): 106 µM
Kd (PDK3 [3]; Ka2 (association constant), site 2): 8.47 µM
Kd (PDK3 [3]; Ka3 (association constant), site 3): 25.6 µM
Kd (PDK3 [3]; Ka4 (association constant), site 4): 33.7 µM

Structure (SMILES): CC1(C)O[C@H]2CC(=O)OC[C@]23[C@H]2CC[C@@]4(C)[C@H](c5ccoc5)OC(=O)[C@H]5O[C@]54[C@]2(C)C(=O)C[C@@H]13 [Limonin]
Kd (PDK3 [1]): 0.0316 µM

Structure (SMILES): C[C@H]1[C@H](C)CC[C@]2(C(=O)O)CC[C@]3(C)C(=CC[C@@H]4[C@@]5(C)CC[C@H](O)C(C)(C)[C@@H]5CC[C@]43C)[C@H]12 [Ursolic acid]
Kd (PDK3 [1]): 1.76 µM

Other lines, results leading:

Kd (PDK3 [1]): 0.177 µM
Structure (SMILES): CC(C)=CCCC(C)=CC=O (mixture of isomers) [Citral]

Kd (PDK3 [1]): 0.271 µM
Structure (SMILES): COc1cc(CNC(=O)CCCC/C=C/C(C)C)ccc1O [Capsaicin]

Kd (PDK3 [1]): 2.59 µM
Structure (SMILES): CCC(C)(C)C(=O)O[C@H]1C[C@@H](C)C=C2C=C[C@H](C)[C@H](CC[C@@H]3C[C@@H](O)CC(=O)O3)[C@H]21 [Simvastatin, reference compound]

Kd (PDK3 [1]): 5.62 µM
Structure (SMILES): COc1cc(C=O)ccc1O [Vanillin]
